# Rows were chosen to be rich in hits. Some 12% of all compounds tested hit in one or more screens of this group.
# Dynein cargo inh = inhibitors of GR-EGFP nuclear translocation, primary screen, dynein cargo transport inhibitor project, imaging, high-content, 3617.4 mouse cells; z-score, hits read low; test concentration mostly 20 µM; stimulated with dexamethasone, 1 µM; active compounds read low; 0.47% of 220,000 active;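 active means plate z-score of nuclear minus cytoplasmic receptor signal below a set negative limit, without overly bright fluorescence or cell loss, cut at about -3.5 in these data, passing the limit was not always enough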;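 further: z-score of nuclear minus cytoplasmic ring GR-EGFP intensity difference per well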
#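 medium = tetracycline-free induction medium containing charcoal-stripped FBS | probe or stimulus = dexamethasone, 1.0 µM final | timing = 48 h induction, then 1 h compound, then 30 min agonist, 37 °C | detection = automated 10x imaging of fixed Hoechst-stained cells | read-out basis = nuclear versus cytoplasmic GR-EGFP signal, averaged per well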
# Autophagy HCS = autophagy modulators in MEF cells, primary screen, imaging, high-content, MEF GFP-LC3. MEF GFP-LC3 puncta imaging; test concentration mostly 10 µM. calls only at 10 µM (by protocol). 0.98% of 190,000 active;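 active means percentage of spot-positive cells more than 3 SD above its plate mean, without a fluorescence outlier flag or 80% toxicity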;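 further: spot-positive cell cutoff set from DMSO-treated cells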
# Lmaj promast = Leishmania major promastigote growth inhibition, primary screen; Leishmania major promastigotes, resazurin fluorescence viability; inhibition, % at 10 µM; 9% of 200,000 active; AID 1063, 2008; in the data active means inhibition above about 50%;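 further: promastigotes grown with compound for 44 hours at 28 °C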
# MT stabilizer = microtubule stabilizers in HeLa cells, primary screen, imaging, high-content imaging | AID 2205, 2009 | HeLa tubulin immunostaining HCS, 24 h; share of cells brighter than vehicle mean+2SD | 0.83% of 200,000 active | % tubulin-high responders, % at 10 µM;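 active means plate Z-score above 3 for both tubulin-high and condensed-nucleus cell shares, with cell loss under 80%, at 10 µM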;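 further: anti alpha tubulin signal scored within the nucleus-defined area of each cell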
# bCat nuc transl = modulators of beta-catenin nuclear translocation, primary screen, imaging, HeLa cells, immunofluorescence, high-content; nuclear translocation activity, % at 5 µM; 0.3% of 190,000 active; AID 1665, 2009;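 active means nuclear translocation activity above 50% at 5 µM, with a well cell count of 50 or more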;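 further: per-cell ratio of nuclear to cytoplasmic median beta-catenin stain intensity; plate controls were DMSO negative control for no effect and GSK-3 inhibitor IX positive control for full effect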
#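 Test system: HeLa cells, endogenous beta-catenin; Compound: single 5 µM dose plus 0.02–20 µM confirmation series; Times: compound exposure 24 h at 37°C; Signal: fluorescence imaging of beta-catenin antibody stain plus DAPI; Read-out: % activation, nuclear-to-cytoplasmic median beta-catenin signal ratio per cell.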
# CHOP inh = inhibitors of CHOP promoter induction, primary screen, cell-based, unfolded protein response, luciferase reporter | inhibition, % at 10 µM | 3.8% of 220,000 active | CHO-K1 CHOP-promoter luciferase, tunicamycin-induced, 15-18 h;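 active means compounds that reduced the stress-induced luciferase reporter signal by more than about 70% of percent inhibition, limit read from the data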;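 further: 0% = tunicamycin plus vehicle and 100% = wells without tunicamycin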
# Numbers without * were called inactive; i = inactive; . = not tested or not shown; + = active, no number.
SMILES,Dynein cargo inh,Autophagy HCS,Lmaj promast,MT stabilizer,bCat nuc transl,CHOP inh
CCCc1ccc(OCc2ccc(C(=O)N3CCN(c4ccccn4)CC3)o2)c(OC)c1,0.826,i,4.3,2.5,-0.1,78.6*
Cc1ccc(NC(=O)C(C)OC(=O)c2ccc(NS(=O)(=O)c3ccc(F)c(F)c3)cc2)cc1 (stereo not given),-0.716,i,-4.2,1.4,-2.8,-33.0
CCN=C(N/N=C/c1ccc([N+](=O)[O-])cc1)SC,-0.798,i,-0.6,2.1,.,-8.6
O=C(CCC1CCCCC1)Nc1ccccc1O,-0.0522,i,3.2,3.5,.,73.1*
COc1cc(OC)c2nc(C)c3c(c2c1)N(c1ccc(O)cc1)CC3,-0.989,i,98.8*,2.6,.,22.4
Cc1noc(NS(=O)(=O)c2ccc(NC(=O)CSc3nc4ccccc4s3)cc2)c1C,0.378,i,-5.9,1.5,0.8,25.1
CCOc1cc(/C=N/NC(N)=S)cc(Br)c1OCc1ccccc1C,1.67,+,100.0*,1.3,-2.4,86.5*
Cc1cccc(Cn2c(C)nc3c(N)c(C)c(C)cc32)c1,-0.0508,i,32.1,4.3,2.4,35.5
CC(C)(C)c1ccc(CN2N=C(/C=C/c3ccccc3)CCC2=O)cc1,-0.568,i,1.2,3.0,-2.2,58.0
CC(=O)c1ccc(N2CCN(C(=O)C3(S(=O)(=O)c4ccc(Cl)cc4)CC3)CC2)cc1,-0.491,i,3.3,3.8,-1.3,54.6
CCOc1c(Cl)cc(CNCc2ccncc2)cc1OC,0.255,i,83.8*,5.5,-6.4,-2.1
CN(C)c1cccc(C(=O)OCC(=O)Nc2nccs2)c1,-0.306,i,28.6,2.3,-0.2,-1.0
CN(c1ccccc1)S(=O)(=O)c1ccc(Cl)c(C(=O)NC2=NCCS2)c1,-0.392,i,7.0,2.0,0.0,11.9
COc1cc(NC(=S)NC(C)(C)C)c(OC)cc1Cl,-0.109,i,67.1*,3.3,0.5,12.0
Cc1ccc(-c2nc(C(=O)NC3CCCCCC3)no2)cc1,-0.925,i,-8.3,5.9,.,.
CCCN(Cc1cc2cc(OC)ccc2[nH]c1=O)C(=O)c1ccncc1,-0.683,i,11.7,13.0*,-0.4,17.3
Cc1cccc(-n2c(Cc3cc(=O)[nH]c(=O)[nH]3)nnc2SCC(=O)N2CCCCC2)c1,-0.681,i,-8.1,5.4,.,47.2
Cc1ccc(-n2nnnc2-c2cnc3cc4c(cc3c2C)OCO4)cc1,0.17,i,10.2,2.9,1.9,32.1
O=C(NC1CCCC1)c1cnn2c(C(F)(F)F)cc(-c3ccc4c(c3)OCO4)nc12,0.578,+,1.8,9.7,.,-70.8
N#CCN1CCC2(O)CCCCC2C1c1ccc2c(c1)OCO2 (stereo not given),0.123,.,.,.,-1.0,4.4
N/C(=N\NC(=O)c1cccs1)c1cc2ccccc2oc1=O,1.32,i,34.4,3.7,-0.9,-0.9
CN(CCCNC(=O)c1cccn2c(=O)c3ccccc3nc12)Cc1ccccc1,-0.00858,i,100.1*,4.6,-3.5,2.7
O=C(O)c1ccc(N/N=C/c2ccc(OC(=O)c3cccc(Cl)c3)cc2)cc1,0.416,.,.,.,-0.4,79.4*
Cn1nc(-c2ccc(N3CCCCC3)c(NC(=O)c3ccco3)c2)c2ccccc2c1=O,0.0947,i,56.0*,1.2,-0.2,88.5*
COc1ccccc1N1CCN(C(=O)/C=C/c2ccc(C)cc2)CC1,0.466,i,54.5*,3.0,-0.9,29.2
COc1cc(NC(=O)c2cccs2)c(C(=O)OCC(=O)NCc2ccccc2)cc1OC,-0.403,i,-3.4,3.1,.,87.1*
O=C(O)C1CCC1C(=O)Nc1nc(-c2ccc(Cl)s2)cs1 (stereo not given),-0.58,.,.,.,-4.7,1.3
